Experimental findings from paper PMC3517974 (ChemMedChem, 2009) are described below.

One may read the half-life as how long it takes for the measured level to halve. Read a low half-life as rapid decline.

The nature of data set [1]: In vitro stability in rat liver S9 fraction with NADPH-regenerating system. In kind it is in vitro ADME. The settings on record: for log kS9: hydrolysis constant in rat liver S9 fraction. In a few lines:
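S9 came from male Wistar rat liver (250–300 g), perfused with ice-cold 0.15 M KCl, homogenized 20% w/v in 0.01 M PBS pH 7.4, and spun at 9,000g. It was preincubated 5 min at 37 °C with NADPH-regenerating system (2 mM NADP+, 10 mM G6P, 0.4 U/mL G6PDH, 5 mM MgCl2), 2 mg/mL protein. Test compound was added at 1 µM (1% DMSO). Aliquots were acetonitrile-quenched and analyzed by RP-HPLC; t1/2 from pseudo-first-order constants, mean±SD of three.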

Data set [2] is classed as in vitro ADME, rat. The conditions noted are these: for log kplasma: hydrolysis constant in rat plasma.

For `O=C(NC1CCCCC1)Oc1ccc2ccccc2c1` [Compound 13, Cyclohexylcarbamic acid naphthalen-2-yl ester], the “log kS9” value in data set [1] is given as −0.86. The molecule also returned a log kplasma in data set [2] of −1.57.

As to `CCCCNC(=O)Oc1ccc(OCc2ccccc2)cc1` [Compound 8, n-Butylcarbamic acid 4-benzyloxyphenyl ester], the “log kS9” value in data set [1] is on record as −1.00. Moreover, the log kplasma in data set [2] is reported as −2.68.

On to `O=C(NC1CCCCC1)Oc1cccc(-c2ccccc2)c1` [Compound 1], for which the “log kS9” value in data set [1] was −0.94. In data set [2] (coincubation with esterase inhibitor paraoxon 1 mM), the “t1/2,inhib in rat plasma” value was determined as 2.38 h. This molecule yielded a log kplasma in data set [2] of −1.79.

With `O=C(NC1CCCCC1)Oc1ccc(-c2ccccc2)cc1` [Compound 12, Cyclohexylcarbamic acid biphenyl-4-yl ester], in data set [1], the “stability in rat liver S9 relative to regio isomer 1” value was 3 fold and the “log kS9” value is on record as −1.44. For the same molecule, the log kplasma in data set [2] was −1.50.

Turning to `NC(=O)c1cccc(-c2cccc(OC(=O)NC3CCCCC3)c2)c1` [Compound 9, cyclohexylcarbamic acid 3′-carbamoylbiphenyl-3-yl ester], the “log kS9” value in data set [1] is reported as −1.93. The molecule further showed a half-life at 1 μM in data set [1] (male, Wistar, rat, liver S9 fraction, pH 7.4, half-life in rat liver S9 fraction, in vitro oxidative metabolism) of about 1 h. Besides, the log kplasma in data set [2] is −1.68.
